# Assay outcomes from PubChem.
# RAM network inh: inhibitors of the yeast RAM network, primary screen, dse1pr::URA3 reporter, 5-FOA selection; S. cerevisiae dse1pr::URA3 reporter, 5-FOA growth OD615, 2 d; analog-sensitive cbk1-as2 kinase mutant strain; inhibition, % at 50 µM; AID 868, 2007; hit rate 1.8% among 190,000;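 active means inhibition above a set limit, 3 SD over mean compound inhibition, cut at about 8.4% in these data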;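 further: 0% = DMSO-only wells with no growth and 100% = 10 µM 1-NA-PP1 full growth; inhibition rescues growth on 5-FOA so higher OD means more RAM inhibition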
# Insulin prom inh: inhibitors of insulin promoter-driven GFP, primary screen, imaging, TRM-6 cells, eGFP reporter, cell count | reporter expression induced with tamoxifen | inhibition, % at 2 µM | hit rate 0.9% among 130,000;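 active means inhibition above the mean plus 3 SD, with well images judged a real hit on visual review, cut at about 60% in these data, passing the limit was not always enough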
# BB579 growth dn: growth inhibitors of yeast BB579 in restrictive medium, primary screen, yeast lifespan-shortening project, S. cerevisiae | hit rate 0.51% among 140,000 | AID 804, 2007 | OD615, 48 h | inhibition, % at 10 µM;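 active means inhibition above a set limit, 3 SD over the mean compound inhibition, cut at about 44% in these data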
#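 Assay system – yeast BB579 (DeaD) · Dosing – single compound dose of 10 µM, 0.25% DMSO final · Detection – OD615 turbidity measurement · Buffer or medium – CSMM-D restrictive synthetic medium containing dextrose (glucose) · Benchmarks – positive control amphotericin B 10 µg/mL · Incubation – 48 h exposure, 30 °C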
# Measles CPE: compounds protecting cells from measles virus cytopathic effect, primary screen, measles RdRp inhibitor project, single point, MLSMR library, absorbance; Measles virus-infected cells, CPE protection; protection (pct of control), % at 4 µM; hit rate 1.5% among 140,000; in the data active means protection mostly above about 24%, no sharp cut-off; inactive means mostly below about 26%
# Mdm2 ligase inh: MDM2-luciferase reporter signal enhancers, primary screen, MDM2 E3 ligase inhibitor project, cell-based, luminescence, 1536-well; E3 ubiquitin-protein ligase Mdm2 (Homo sapiens), Q00987; cell-based MDM2 ubiquitination luciferase reporter, 2 h; 0 = plate control, 100 = twice control, blank-subtracted; signal enhancement, % at 5 µM; hit rate 0.11% among 210,000; AID 1230, 2008;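 active means signal enhancement of 30% or more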;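 further: luminescence tracks abundance of the self-degrading MDM2-luciferase fusion protein; higher signal means inhibition of MDM2 E3 ligase activity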
# Target sequence (Q00987 whole entry, looked up, the tested form may be a part): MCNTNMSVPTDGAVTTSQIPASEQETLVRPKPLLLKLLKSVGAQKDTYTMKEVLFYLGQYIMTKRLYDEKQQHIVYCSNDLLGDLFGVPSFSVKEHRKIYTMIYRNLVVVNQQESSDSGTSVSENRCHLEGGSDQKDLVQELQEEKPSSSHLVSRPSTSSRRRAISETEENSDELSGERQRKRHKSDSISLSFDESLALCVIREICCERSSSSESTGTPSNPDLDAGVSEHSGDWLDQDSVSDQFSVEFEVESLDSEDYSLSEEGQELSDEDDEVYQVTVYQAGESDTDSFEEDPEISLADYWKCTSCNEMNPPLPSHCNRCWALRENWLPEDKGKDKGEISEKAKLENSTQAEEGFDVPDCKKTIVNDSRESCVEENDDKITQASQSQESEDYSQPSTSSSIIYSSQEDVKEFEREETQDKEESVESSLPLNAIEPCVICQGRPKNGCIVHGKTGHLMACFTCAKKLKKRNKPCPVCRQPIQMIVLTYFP
#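 test system = mammalian cells stably expressing self-ubiquitinating, self-degrading MDM2 E3–luciferase fusion | quantity = 2000 cells/well | incubation = cell settling 4 h, compound treatment 2 h, both 37 °C | signal = luminescence with SteadyLite reagent, 15 min at room temperature | evaluation = % enhancement relative to plate controls after blank subtraction | benchmarks = plate controls and plate blanks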
# Yeast life ext: compounds extending yeast replicative lifespan, primary screen, S. cerevisiae, OD615; S. cerevisiae growth with nicotinamide; deaD strain in restrictive glucose medium; inhibition of the nicotinamide effect, % at 10 µM; hit rate 0.68% among 130,000;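 active means inhibition above a set limit, placed 3 SD over the median of all compounds, cut at about 26% in these data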;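 further: 0% = nicotinamide-treated wells and 100% = cells grown without nicotinamide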
#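 assay system = DeaD-strain S. cerevisiae | measured by = absorbance at 615 nm | probe or stimulus = nicotinamide 1.5 mM | buffer or medium = CSMM-D glucose medium, restrictive | times = 48 h at 30 °C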
# RAM efflux-def: 5-FOA growth of efflux-deficient control yeast, dose response, counter-screen for RAM network inhibitor project, S. cerevisiae, OD615; shares compounds with RAM network inh; S. cerevisiae efflux-deficient reporter strain, 5-FOA growth OD615, 2 days; max inhibition, %; 1,200 tested, under 10 active; call rule not given here;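 further: plate controls were vehicle for no effect and reference inhibitor for full effect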
# The depositor's hits bear a star; ? = inconclusive; nt = no result shown. Compounds with a hit are over-represented: about 4% of the library has one in this group of screens.
SMILES,RAM network inh,Insulin prom inh,BB579 growth dn,Measles CPE,Mdm2 ligase inh,Yeast life ext,RAM efflux-def
CCOc1cc(/C=N/Nc2nc(Nc3ccccc3)nc(N3CCCCC3)n2)ccc1OCC(=O)O,19*,58,nt,nt,-20,nt,8
CCOc1ccc(NC(=O)CSc2nnc(-c3ccccc3Cl)n2Cc2ccco2)cc1,15*,nt,-48,13,-6,-25,2
NCCCC[C@H]1CNC(=S)N1CCc1cccc(F)c1,0,nt,nt,nt,nt,nt,nt
OCCNc1nc(SCc2ccccc2)nc2sc3c(c12)CCC3,11*,9,-41,20,-5,-28,3
Cc1ccc(S(=O)(=O)N2CCC(C)CC2)cc1[N+](=O)[O-],23*,nt,nt,nt,nt,nt,2
CCOC(=O)c1cnc(SC)nc1Nc1cccc(F)c1,16*,54,-20,0,-4,-10,2
COc1cc(NC(=O)c2ccc3c(c2)OCO3)c2ncccc2c1,12*,-412,-4,4,-22,-8,6
Cc1cc(C)nc(N2CCCC(C(=O)NCCC3=CCCCC3)C2)n1 (stereo not drawn),1,nt,-45,2,-11,-3,nt
Cc1ccc(S(=O)(=O)N2CCC(=O)N(C(COCc3cccc(C)c3)C(C)C)CC2)cc1 (stereo not drawn),4,-20,-40,6,nt,6,nt
CCOc1cc(C(c2c(C)[nH][nH]c2=O)c2c(C)[nH][nH]c2=O)ccc1OCc1ccc([N+](=O)[O-])cc1,0,nt,-27,8,-18,-8,nt
COC(=O)Cn1c(=O)c2c(nc3n2CC(C)CN3c2ccc(C)c(C)c2)n(C)c1=O (stereo not drawn),nt,nt,nt,nt,-6,nt,nt
COc1ccc(OC)c2c1C(=O)c1ccccc1C2=O,1,nt,23,15,-16,-3,nt
COc1nc(NCc2ccco2)nc(NC2CCCCC2)n1,0,?,-50,27,3,nt,nt
CCOC(=O)c1sc(NC(=S)NC(=O)c2ccccc2)c(C(=O)OCC)c1C,5,21,-8,6,-9,1,nt
CN(C)c1ccc(NC(=O)CSCc2nc3c(nnn3Cc3ccc(F)cc3)c(=O)[nH]2)cc1,2,-33,-77,9,nt,-3,nt
O=C(Oc1c(CN2CCOCC2)cc(Cl)c2cccnc12)c1cccs1,-1,nt,nt,nt,-4,nt,nt
CN(c1ccc(C(=O)NCCSC(C)(C)C)cc1)S(=O)(=O)c1ccccc1,1,0,nt,nt,-3,nt,nt
O=C(O)CCCN1C(=O)/C(=C/c2cn(-c3ccccc3)nc2-c2cccs2)SC1=S,12*,21,nt,nt,-19,nt,3
CCOC(=O)C(NC(=O)NCc1cccc(C(F)(F)F)c1)(OCC)C(F)(F)F (stereo not drawn),1,nt,-26,10,11,5,nt
COC(=O)c1nn(-c2cccc(C)c2)c2nnc(Cc3ccc(C)cc3)c(=O)n12,0,46,-3,27,-1,18,nt
COc1ccc(OCCNS(=O)(=O)c2ccc3oc4ccccc4c3c2)cc1,4,-15,-35,19,-10,-8,nt
Cc1cc(Br)ccc1OCC(=O)N1CCCCCC1,21*,21,-7,28,-19,-6,1
CCOC(=O)C1=C(O)/C(=C/c2ccc(OCC(=O)O)c(OC)c2)SC1=Nc1ccc(OC)cc1,14*,17,-35,14,-5,5,9
COc1ccccc1NC(=O)CSc1nc2ccccc2cc1Cc1ccccc1,7,-3,-9,17,-9,-17,nt
O=C(O)c1ccccc1C(=O)NCC(O)c1ccccc1 (stereo not drawn),nt,nt,nt,nt,-10,nt,nt
SMILES,RAM network inh,Insulin prom inh,BB579 growth dn,Measles CPE,Mdm2 ligase inh,Yeast life ext,RAM efflux-def
COc1ccccc1NC(=O)c1ccc(NC(=O)COC(=O)CCC2CCCC2)cc1,14*,19,-32,nt,-7,-3,3
COc1ccnc(N2CCN(c3ccc(Cl)cc3)CC2)c1C#N,14*,-19,-14,6,-8,-11,4
CCOc1ccc(N=Cc2c(O)cc(C)oc2=O)cc1,0,nt,40,8,-9,-8,nt
Cc1ccc(C)c(C(=O)COC(=O)CCCC(=O)Nc2cc(C(F)(F)F)ccc2Cl)c1,18*,nt,-13,3,2,1,2
Cc1c(C(=O)N2CCCCC2)nn(-c2ccc(Cl)cc2)c(=O)c1C#N,1,-71,nt,nt,-11,nt,nt
COc1ccc(Cl)cc1S(=O)(=O)N1CCN(C(=O)c2ccco2)CC1,2,-27,-17,37,-1,-4,nt
Cc1ccc(C(=O)n2nc(-c3ccccc3)nc2NCc2ccco2)cc1,13*,21,-17,13,4,-11,3
Cc1ccc(S(=O)(=O)N2CCC(=O)N(CCO)CC2)cc1,2,35,-33,5,nt,2,nt
CCCCN=Cc1c(C)[nH]n(-c2ccccc2)c1=S,-1,-312,nt,nt,-4,nt,nt
N#CC(C(N)=O)=C1CCCCC1,nt,nt,nt,nt,-13,nt,nt
COc1ccc2c(c1)C(C)CC(C)(C)N2C(=O)CSc1nc2ccccc2s1 (stereo not drawn),13*,nt,-21,8,-24,-5,4
COc1ccc(N2CCN(C(=O)CSc3nnc4c(C)cc5cc(C)ccc5n34)CC2)cc1,-1,-25,-18,29,-9,-1,nt
Cc1ccc(C(C2=C(O)CC(C)(C)CC2=O)C2C(=O)CC(C)(C)CC2=O)s1 (stereo not drawn),-1,nt,12,7,5,25,nt
COc1ccc(NC(=O)CSc2nc3ccccc3c(=O)n2CCNC(C)=O)c(OC)c1,12*,nt,-46,3,0,15,1
CC(=O)NC12CC3CC(C1)CC(C(=O)OCC(=O)Nc1ncc(Cl)cc1Cl)(C3)C2,2,44,-25,19,-1,-10,nt
CCCCOc1ccc(C(=O)N/C(=C\c2ccc(OC)cc2)C(=O)OCc2ccco2)cc1,12*,nt,-61,18,-33,1,7
O=C(O)C1CCCCC1C(=O)NCCC(c1ccccc1)c1ccccc1 (stereo not drawn),-1,-32,-25,5,-2,-15,nt
Nn1c(SCc2cccc(Br)c2)nnc1-c1cccnc1,nt,nt,nt,nt,-7,nt,nt
CCOc1cc(NC(=S)Nc2ccccc2OC)c(OCC)cc1NC(=O)c1ccccc1C,1,10,-32,0,-6,-7,nt
O=C(ON=C1CCN(S(=O)(=O)c2ccccc2)CC1)c1ccccc1,0,-8,-40,6,-15,-20,nt
C=CCCCCCCCCC(=O)Nc1ncccn1,nt,nt,nt,nt,-14,nt,nt
CCCCCCCCNC(=O)CC(NS(=O)(=O)c1ccc(NC(C)=O)cc1)C(C)C (stereo not drawn),13*,-78,-44,13,2,7,2
C=CCSc1nnc(CCCCCN2C(=O)c3cccc4cccc(c34)C2=O)o1,16*,-16,-47,5,5,8,1
